Data as given in ChEMBL document CHEMBL5532717, “Facile Halogenation of Antimicrobial Peptides As Demonstrated by Producing Bromotryptophan-Labeled Nisin Variants with Enhanced Antimicrobial Activity” (2024).
Converted amounts (≈) assume the structure as drawn. The source made the active and inactive calls. No cut-off for these calls is given here.

Assays:
Bacillus cereus [1] = experiment: Bactericidal activity against Bacillus cereus CH-85 at 15 microg/ml measured for 3 hrs by time-kill assay; assay type: functional, organism-based; details: dose 15.0 µg/ml
Outline: (§1)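 B. cereus CH-85 overnight culture diluted 50-fold in LB and grown at 37 °C with aeration to OD600 0.5, then adjusted to 5 × 10^5 cells/mL. Cells exposed to peptide at several concentrations in tubes at 37 °C, 180 rpm; untreated cells as negative control. Aliquots taken at time points, 10-fold serially diluted and plated on LB agar, incubated overnight at 37 °C, CFU/mL counted; triplicate.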

Staphylococcus aureus [2] = experiment: Antibacterial activity against Staphylococcus aureus LMG10147 assessed as reduction in bacterial growth by broth microdilution method; assay type: functional
Outline: (§2)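 Broth microdilution MIC: inoculum adjusted to approximately 5 × 10^5 CFU/mL. Plates incubated overnight at 37 °C, or at 30 °C for L. lactis. MIC taken as the lowest concentration with no visible growth.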

Bacillus cereus [3] = experiment: Bactericidal activity against Bacillus cereus CH-85 incubated overnight in presence of lipid II by spot-on-lawn assay; assay type: functional, organism-based
Outline: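 B. cereus CH-85 lawn: 0.1% (v/v) overnight-culture inoculum mixed into 1.5% (w/v) LB agar at 45 °C and poured. 5 μL of peptide spotted and dried. Purified lipid II (2 μL) then spotted at the edge of the inhibition halo. Plate incubated overnight at 37 °C and read for lipid II binding.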

Bacillus cereus [4] = experiment: Antibacterial activity against Bacillus cereus CH-85 assessed as reduction in bacterial growth by broth microdilution method; assay type: functional; outline: as §2
Lactococcus lactis = experiment: Antibacterial activity against Lactococcus lactis MG1363 assessed as reduction in bacterial growth by broth microdilution method; assay type: functional; outline: as §2
Enterococcus faecium = experiment: Antibacterial activity against vancomycin-resistant Enterococcus faecium LMG16003 assessed as reduction in bacterial growth by broth microdilution method; assay type: functional
Outline: (§3)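 Broth microdilution per standard guidelines; inoculum about 5 × 10^5 CFU/mL. Incubated overnight at 37 °C. MIC taken as lowest concentration with no visible growth.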

Enterococcus faecalis = experiment: Antibacterial activity against vancomycin-reistant Enterococcus faecalis LMG16216 assessed as reduction in bacterial growth by broth microdilution method; assay type: functional; outline: as §2
Bacillus cereus [5] = experiment: Bactericidal activity against Bacillus cereus CH-85 assessed as bacterial cell killing at 15 microg/ml measured for 3 hrs by time-kill assay; assay type: functional; details: dose 15.0 µg/ml; outline: as §1
Staphylococcus aureus [6] = experiment: Antibacterial activity against methicillin-resistant Staphylococcus aureus LMG15975 assessed as reduction in bacterial growth by broth microdilution method; assay type: functional; outline: as §3

Row | Compound | Activity (Bacillus cereus [1]) | MIC (Staphylococcus aureus [2]) [mg/L] | Activity (Bacillus cereus [3]) | MIC (Bacillus cereus [4]) [mg/L] | MIC (Lactococcus lactis) [mg/L] | MIC (Enterococcus faecium) [mg/L] | MIC (Enterococcus faecalis) [mg/L] | Activity (Bacillus cereus [5]) | MIC (Staphylococcus aureus [6]) [mg/L]
1 | N[C@@H](Cc1c[nH]c2ccc(Br)cc12)C(=O)O | Active | 6.25 (≈ 22.1 µM) | inactive | 3.13 (≈ 11.1 µM) | 0.04 (≈ 0.141 µM) | 3.13 (≈ 11.1 µM) | 12.5 (≈ 44.2 µM) | Active | 3.13 (≈ 11.1 µM)
2 | N[C@@H](Cc1c[nH]c2ccc(O)cc12)C(=O)O [OXITRIPTAN] |  | 12.5 (≈ 56.8 µM) |  | 6.25 (≈ 28.4 µM) | 0.08 (≈ 0.363 µM) | 6.25 (≈ 28.4 µM) | 12.5 (≈ 56.8 µM) |  | > 12.5
3 | N[C@@H](Cc1c[nH]c2cc(Br)ccc12)C(=O)O |  | 12.5 (≈ 44.2 µM) |  | 6.25 (≈ 22.1 µM) | 0.08 (≈ 0.283 µM) | 3.13 (≈ 11.1 µM) | 25 (≈ 88.3 µM) |  | 6.25 (≈ 22.1 µM)
4 | N[C@@H](Cc1c[nH]c2ccccc12)C(=O)O [TRYPTOPHAN] |  | 6.25 (≈ 30.6 µM) |  | 6.25 (≈ 30.6 µM) | 0.04 (≈ 0.196 µM) | 3.13 (≈ 15.3 µM) | 12.5 (≈ 61.2 µM) |  | 6.25 (≈ 30.6 µM)
5 | CCCCCCCCCC(=O)N[C@@H](Cc1c[nH]c2ccccc12)C(=O)N[C@H](CC(N)=O)C(=O)N[C@@H](CC(=O)O)C(=O)N[C@@H]1C(=O)NCC(=O)N[C@@H](CCCN)C(=O)N[C@@H](CC(=O)O)C(=O)N[C@H](C)C(=O)N[C@@H](CC(=O)O)C(=O)NCC(=O)N[C@H](CO)C(=O)N[C@@H]([C@H](C)CC(=O)O)C(=O)N[C@@H](CC(=O)c2ccccc2N)C(=O)O[C@@H]1C |  |  | Active |  |  |  |  |  | 
